# Assay results taken from ChEMBL document CHEMBL5705890, “Antitumor activity of an allosteric inhibitor of centromere-associated protein-E” (Proc Natl Acad Sci U S A, 2010).
# What was measured:
# [1] = target: T1, Centromere-associated protein E (Homo sapiens, UniProt Q02224); assay: Inhibition of microtubule-stimulated ATPase activity of C-terminal 6-his-tagged CENP-E (2 to 340 residues)(unknown origin) expressed in Escherichia coli BL21(DE3) in presence of ATP
# Outline: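 Steady-state ATPase of CENP-E motor domain, residues 2–340 with C-terminal 6-His tag, expressed in E. coli BL21(DE3). Run at 1 nM enzyme, 500 μM ATP and 5 μM paclitaxel-stabilized microtubules in PEM25 (25 mM PIPES-K pH 6.8, 2 mM MgCl2, 1 mM EGTA) plus 10 μM paclitaxel. IC50 taken from concentration-response curves.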
# [2] = target: T1, Centromere-associated protein E; assay: Inhibition of ATPase activity of C-terminal 6-his-tagged CENP-E (2 to 340 residues)(unknown origin) expressed in Escherichia coli BL21(DE3) in presence of ATP
# [3] = target: T1, Centromere-associated protein E; assay: Uncompetitive-like binding affinity to C-terminal 6-his-tagged CENP-E (2 to 340 residues)(unknown origin) expressed in Escherichia coli BL21(DE3) assessed as apparent inhibition constant in presence of ATP; conditions: read-out: Ki(app)
# [4] = target: T1, Centromere-associated protein E; assay: Uncompetitive binding affinity to microtubule-stimulated ATPase activity of C-terminal 6-his-tagged CENP-E (2 to 340 residues)(unknown origin) expressed in Escherichia coli BL21(DE3) assessed as apparent inhibition constant; conditions: read-out: Ki(app)
# Outline: (§1)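 CENP-E motor domain (residues 2–340, C-terminal 6-his, from E. coli BL21(DE3)) run in MT-stimulated ATPase with 500 μM ATP, 5 μM paclitaxel-stabilized MT, 1 nM enzyme in PEM25 buffer, pH 6.8. Apparent Ki taken from the concentration-response curves with explicit correction for enzyme concentration.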
# [5] = target: T1, Centromere-associated protein E; assay: Binding affinity to wild-type human CENP-E assessed as inhibition constant; outline: as §1
# Centromere protein E = Centromere protein E (Canis lupus familiaris, UniProt A0A8P0P634); assay: Binding affinity to wild-type dog CENP-E assessed as inhibition constant
# [6] = target: Centromere-associated protein E (Mus musculus, UniProt Q6RT24); assay: Binding affinity to wild-type mouse CENP-E assessed as inhibition constant
# [7] = target: Centromere-associated protein E (Homo sapiens, UniProt Q02224, I182L/K184T/T183A); assay: Binding affinity to human CENP-E I182L/T183A/K184T mutant assessed as inhibition constant
# [8] = target: T1, Centromere-associated protein E; assay: Competitive-like binding affinity to C-terminal 6-his-tagged CENP-E (2 to 340 residues)(unknown origin) expressed in Escherichia coli BL21(DE3) assessed as apparent inhibition constant in presence of ATP; conditions: read-out: Ki(app)
# T1 sequence (Q02224 whole entry, the tested form may be a part): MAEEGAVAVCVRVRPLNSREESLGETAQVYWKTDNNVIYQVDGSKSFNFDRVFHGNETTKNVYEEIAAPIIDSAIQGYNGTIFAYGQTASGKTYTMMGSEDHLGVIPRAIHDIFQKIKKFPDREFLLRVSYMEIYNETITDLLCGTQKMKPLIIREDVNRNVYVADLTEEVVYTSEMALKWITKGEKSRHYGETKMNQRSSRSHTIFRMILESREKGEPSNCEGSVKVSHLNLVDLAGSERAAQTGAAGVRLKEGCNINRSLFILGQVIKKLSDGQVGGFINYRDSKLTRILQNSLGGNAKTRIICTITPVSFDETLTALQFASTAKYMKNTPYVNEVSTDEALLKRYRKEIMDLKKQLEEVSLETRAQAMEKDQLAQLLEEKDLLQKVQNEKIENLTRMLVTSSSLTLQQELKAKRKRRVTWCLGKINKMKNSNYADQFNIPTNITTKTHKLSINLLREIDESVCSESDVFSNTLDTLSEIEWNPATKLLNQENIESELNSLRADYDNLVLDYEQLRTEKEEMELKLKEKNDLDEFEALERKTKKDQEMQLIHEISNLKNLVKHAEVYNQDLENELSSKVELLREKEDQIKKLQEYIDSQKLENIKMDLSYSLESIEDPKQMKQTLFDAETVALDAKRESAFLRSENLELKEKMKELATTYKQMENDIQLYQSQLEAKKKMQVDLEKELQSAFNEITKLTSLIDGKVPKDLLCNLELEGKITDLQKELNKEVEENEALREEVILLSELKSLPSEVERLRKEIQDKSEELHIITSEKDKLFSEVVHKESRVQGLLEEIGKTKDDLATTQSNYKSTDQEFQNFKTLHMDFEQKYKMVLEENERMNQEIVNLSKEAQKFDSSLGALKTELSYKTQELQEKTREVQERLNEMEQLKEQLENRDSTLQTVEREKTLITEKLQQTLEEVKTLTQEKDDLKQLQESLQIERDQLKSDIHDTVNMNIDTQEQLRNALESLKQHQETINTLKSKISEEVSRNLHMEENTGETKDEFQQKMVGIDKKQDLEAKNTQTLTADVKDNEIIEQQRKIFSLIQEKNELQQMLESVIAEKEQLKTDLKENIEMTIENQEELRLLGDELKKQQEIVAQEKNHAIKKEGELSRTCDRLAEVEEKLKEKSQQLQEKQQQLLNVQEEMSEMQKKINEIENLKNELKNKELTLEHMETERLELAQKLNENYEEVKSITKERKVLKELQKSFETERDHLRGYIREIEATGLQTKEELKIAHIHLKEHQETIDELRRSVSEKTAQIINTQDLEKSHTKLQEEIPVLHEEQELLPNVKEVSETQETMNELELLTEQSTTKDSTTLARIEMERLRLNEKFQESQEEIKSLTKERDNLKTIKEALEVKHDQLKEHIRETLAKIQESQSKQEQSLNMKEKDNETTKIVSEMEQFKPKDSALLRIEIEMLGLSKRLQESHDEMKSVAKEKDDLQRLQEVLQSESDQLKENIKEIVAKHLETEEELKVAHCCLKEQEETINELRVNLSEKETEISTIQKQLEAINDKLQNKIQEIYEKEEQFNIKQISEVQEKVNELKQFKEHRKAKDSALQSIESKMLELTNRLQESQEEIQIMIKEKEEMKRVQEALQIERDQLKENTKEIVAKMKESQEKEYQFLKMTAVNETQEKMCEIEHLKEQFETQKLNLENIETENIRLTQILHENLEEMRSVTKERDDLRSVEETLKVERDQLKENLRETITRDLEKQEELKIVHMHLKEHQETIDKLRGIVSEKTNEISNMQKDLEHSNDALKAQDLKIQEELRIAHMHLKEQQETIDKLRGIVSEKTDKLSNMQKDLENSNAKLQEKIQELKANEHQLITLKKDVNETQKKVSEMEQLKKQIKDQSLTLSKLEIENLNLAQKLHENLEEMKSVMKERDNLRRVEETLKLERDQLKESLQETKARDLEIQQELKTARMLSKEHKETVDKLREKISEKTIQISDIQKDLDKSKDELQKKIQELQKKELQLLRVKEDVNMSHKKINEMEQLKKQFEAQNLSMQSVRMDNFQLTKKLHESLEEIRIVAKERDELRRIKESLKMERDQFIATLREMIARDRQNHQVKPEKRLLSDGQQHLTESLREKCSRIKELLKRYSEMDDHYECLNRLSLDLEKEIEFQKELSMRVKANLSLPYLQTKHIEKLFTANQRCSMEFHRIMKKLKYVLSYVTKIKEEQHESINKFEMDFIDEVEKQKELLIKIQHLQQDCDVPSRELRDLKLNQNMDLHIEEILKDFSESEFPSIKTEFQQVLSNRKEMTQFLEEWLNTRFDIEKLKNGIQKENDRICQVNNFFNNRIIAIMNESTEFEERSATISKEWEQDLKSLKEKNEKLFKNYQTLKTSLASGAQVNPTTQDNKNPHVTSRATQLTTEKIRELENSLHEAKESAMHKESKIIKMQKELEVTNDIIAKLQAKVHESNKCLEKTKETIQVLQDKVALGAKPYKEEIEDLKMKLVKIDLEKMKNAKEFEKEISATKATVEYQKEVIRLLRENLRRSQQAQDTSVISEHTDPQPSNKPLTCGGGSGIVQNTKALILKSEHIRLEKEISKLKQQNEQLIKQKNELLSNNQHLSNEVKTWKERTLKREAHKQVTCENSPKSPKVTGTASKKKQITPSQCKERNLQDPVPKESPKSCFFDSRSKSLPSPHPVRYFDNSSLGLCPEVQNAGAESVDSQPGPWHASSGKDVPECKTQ
# Chain of Centromere-associated protein E (Mus musculus, UniProt Q6RT24) (Q6RT24 whole entry): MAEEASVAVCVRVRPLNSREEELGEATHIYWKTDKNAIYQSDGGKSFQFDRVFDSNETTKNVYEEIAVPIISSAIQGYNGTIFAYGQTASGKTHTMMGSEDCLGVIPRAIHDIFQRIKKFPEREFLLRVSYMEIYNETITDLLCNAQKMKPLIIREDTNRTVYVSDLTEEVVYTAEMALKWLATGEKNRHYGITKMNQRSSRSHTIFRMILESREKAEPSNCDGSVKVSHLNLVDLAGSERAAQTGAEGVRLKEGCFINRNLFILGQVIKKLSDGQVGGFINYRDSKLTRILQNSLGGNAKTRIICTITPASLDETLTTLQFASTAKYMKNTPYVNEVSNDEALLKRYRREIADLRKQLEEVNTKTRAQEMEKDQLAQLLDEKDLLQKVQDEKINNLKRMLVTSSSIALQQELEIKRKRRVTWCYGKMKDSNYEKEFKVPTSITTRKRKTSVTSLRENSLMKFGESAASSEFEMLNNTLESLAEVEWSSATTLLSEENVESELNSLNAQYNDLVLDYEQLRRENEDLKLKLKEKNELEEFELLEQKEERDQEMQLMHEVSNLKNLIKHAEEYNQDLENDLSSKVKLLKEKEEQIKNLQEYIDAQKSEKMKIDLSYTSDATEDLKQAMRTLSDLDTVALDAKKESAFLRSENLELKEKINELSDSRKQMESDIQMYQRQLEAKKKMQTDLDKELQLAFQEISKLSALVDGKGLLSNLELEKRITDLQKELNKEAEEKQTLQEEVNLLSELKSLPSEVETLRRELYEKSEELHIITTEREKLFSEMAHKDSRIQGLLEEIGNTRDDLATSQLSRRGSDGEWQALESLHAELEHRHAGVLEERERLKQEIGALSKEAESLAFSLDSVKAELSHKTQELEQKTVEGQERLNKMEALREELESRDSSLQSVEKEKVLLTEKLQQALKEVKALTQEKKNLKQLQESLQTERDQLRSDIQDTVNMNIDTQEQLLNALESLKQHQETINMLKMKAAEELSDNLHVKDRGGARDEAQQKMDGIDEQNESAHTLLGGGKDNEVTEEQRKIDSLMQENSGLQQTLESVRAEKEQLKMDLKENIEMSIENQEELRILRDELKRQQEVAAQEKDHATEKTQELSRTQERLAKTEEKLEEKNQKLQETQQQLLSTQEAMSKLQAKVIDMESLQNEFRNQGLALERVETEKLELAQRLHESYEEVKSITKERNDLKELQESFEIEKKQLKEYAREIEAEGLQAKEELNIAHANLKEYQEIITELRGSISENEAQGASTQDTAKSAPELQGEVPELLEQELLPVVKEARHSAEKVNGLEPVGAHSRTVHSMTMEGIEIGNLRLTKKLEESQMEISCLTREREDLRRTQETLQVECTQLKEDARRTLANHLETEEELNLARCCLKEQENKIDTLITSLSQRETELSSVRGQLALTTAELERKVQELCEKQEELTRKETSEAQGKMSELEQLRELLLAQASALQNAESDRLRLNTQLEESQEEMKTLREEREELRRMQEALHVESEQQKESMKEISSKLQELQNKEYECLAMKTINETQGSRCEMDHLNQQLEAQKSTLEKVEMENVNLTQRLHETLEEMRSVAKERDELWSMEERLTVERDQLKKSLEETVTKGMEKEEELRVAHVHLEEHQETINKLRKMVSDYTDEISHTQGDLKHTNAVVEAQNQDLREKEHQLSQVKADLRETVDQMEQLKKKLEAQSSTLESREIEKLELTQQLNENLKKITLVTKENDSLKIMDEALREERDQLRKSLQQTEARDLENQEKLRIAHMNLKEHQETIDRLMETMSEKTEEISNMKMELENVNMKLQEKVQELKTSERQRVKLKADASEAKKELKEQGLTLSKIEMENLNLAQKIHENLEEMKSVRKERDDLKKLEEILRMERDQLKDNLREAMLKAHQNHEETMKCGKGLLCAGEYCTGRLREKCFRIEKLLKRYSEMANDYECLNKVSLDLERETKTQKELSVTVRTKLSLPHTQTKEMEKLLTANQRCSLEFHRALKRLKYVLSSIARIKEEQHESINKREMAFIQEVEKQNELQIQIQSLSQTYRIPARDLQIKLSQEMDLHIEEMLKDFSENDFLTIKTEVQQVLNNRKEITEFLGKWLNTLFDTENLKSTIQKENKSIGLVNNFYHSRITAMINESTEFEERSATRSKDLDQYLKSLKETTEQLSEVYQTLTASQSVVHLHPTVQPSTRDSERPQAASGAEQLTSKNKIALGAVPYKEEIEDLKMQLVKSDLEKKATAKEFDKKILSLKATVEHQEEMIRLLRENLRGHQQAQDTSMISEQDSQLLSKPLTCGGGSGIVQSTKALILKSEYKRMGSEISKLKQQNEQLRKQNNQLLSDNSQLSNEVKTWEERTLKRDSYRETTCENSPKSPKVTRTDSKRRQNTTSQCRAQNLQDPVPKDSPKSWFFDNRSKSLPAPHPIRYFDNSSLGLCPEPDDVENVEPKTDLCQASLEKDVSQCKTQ
SMILES,IC50 [1],IC50 [2],Ki [3],Ki [4],Ki [5],Ki (Centromere protein E),Ki [6],Ki [7],Ki [8]
Cc1cccn2cc(-c3ccc(C[C@@H](CCO)NC(=O)c4ccc(OC(C)C)c(C#N)c4)cc3)nc12,0.0037 µM,7.37 µM,0.0042 µM,0.0047 µM,,,,,
CNC(=O)C(Cc1ccc(C(=O)c2ccccc2)cc1)NC(=O)c1ccc(OC(C)C)c(Cl)c1 (stereo not given),0.55 µM,,,,0.0042 µM,0.0024 µM,0.089 µM,0.073 µM,4.4 µM
